Measured values of several laboratories.
nupG: nupG (Escherichia coli, UniProt P0AFF4)
ESR1: Estrogen receptor (ESR1, Homo sapiens, UniProt P03372)
PIK3C3: Phosphatidylinositol 3-kinase catalytic subunit type 3 (PIK3C3, Homo sapiens, UniProt Q8NEB9)
ADRA2C: Alpha-2C adrenergic receptor (ADRA2C, Homo sapiens, UniProt P18825)

SMILES | target | test | conditions | endpoint | result
Nc1nc2c(ncn2[C@@H]2O[C@H](CO)[C@@H](O)[C@H]2O)c(=O)[nH]1 | nupG | binding, ITC | – | Kd | 46.7 µM
C[C@]12CCC3=C4CCC(=O)C=C4CC[C@H]3[C@@H]1CC[C@@]2(O)CC#N | ESR1 | reporter gene, agonist | – | EC50 | > 25 µM
Nc1nc2c(ncn2[C@@H]2O[C@H](COP(=O)(O)OP(=O)(O)O)[C@@H](OP(=O)(O)OP(=O)(O)O)[C@H]2O)c(=O)[nH]1 | pgk (Escherichia coli, UniProt P0A799) | binding, ITC | – | Kd | 493 µM
OC[C@H]1OC(O)[C@H](O)[C@@H](O)[C@@H]1O (some centres unmarked) | Hexokinase-1 (Homo sapiens, UniProt P19367) | binding, MST | – | Kd | 158 µM
CCOc1cc(-c2nncn2C)ccc1Nc1ncc2cc(C)nc(NCC(C)(C)C)c2n1 | Serine/threonine-protein kinase PLK4 (PLK4, Homo sapiens, UniProt O00444) | binding, competition with immobilised ligand | – | Kd | 0.071 µM
ON=Cc1ccc(-c2ccc(O)c(F)c2)c(Cl)c1O | ESR1 | reporter gene, agonist, luciferase | – | EC50 | 1.63 µM
Oc1ccccc1F | Iodotyrosine deiodinase (Haliscomenobacter hydrossis, UniProt F4KU78) | binding, fluorescence | – | Kd | 20000 µM
CCC(S)C(C)CO (centres unmarked) | OR2M3 (Homo sapiens, UniProt Q8NG83) | cAMP, agonist, luciferase | – | EC50 | 1.4 µM
C[C@]12CC[C@H](O)CC1=CC[C@@H]1[C@@H]2CC[C@]2(C)C(c3cccnc3)=CC[C@@H]12 | ESR1 | ligand displacement in cells, radioligand | – | Ki | 0.39 µM
Nc1ccn([C@@H]2O[C@H](CO)[C@@H](O)[C@H]2O)c(=O)n1 | nupG | binding, ITC | – | Kd | 144 µM
On1ccccc1=S | Carbonic anhydrase 14 (CA14, Homo sapiens, UniProt Q9ULX7) | enzyme activity, inhibitor, stopped-flow | – | Ki | 7.1 µM
Cc1nc(NC(=O)N2CCC[C@H]2C(N)=O)sc1-c1ccnc(C(C)(C)C(F)(F)F)c1 | PIK3C3 | binding, competition with immobilised ligand | – | Kd | 24.5 µM
C[C@H]1Oc2cc(cnc2N)-c2c(nn(C)c2C#N)CN(C)C(=O)c2ccc(F)cc21 | Mitogen-activated protein kinase kinase kinase 13 (MAP3K13, Homo sapiens, UniProt O43283) | cell-free assay | lysate | Ki | 0.0327 µM
CCCNc1nc2ccccc2n1Cc1ccc(Cl)cc1 | ADRA2C | ligand displacement, radioligand | – | Ki | 0.434 µM
CCCOc1cccc2nc(N)n(Cc3ccc(Cl)c(Cl)c3)c12 | Pteridine reductase (PTR1, Trypanosoma brucei brucei, UniProt O76290) | enzyme activity, inhibitor, absorbance | – | Ki | 0.05 µM
COc1ccc2c(c1)c(CC(=O)O)c(C)n2C(=O)c1ccc(Cl)cc1 | Peroxisome proliferator-activated receptor gamma (Pparg, Mus musculus, UniProt P37238) | reporter gene, agonist, luciferase | – | EC50 | 12.1 µM
CCOC(=O)[C@@]12C[C@@H]1[C@@H](n1ccc3c(NC)nc(C#Cc4ccccc4)nc31)[C@H](O)[C@@H]2O | Nociceptin receptor (OPRL1, Homo sapiens, UniProt P41146) | ligand displacement, radioligand | – | Ki | > 10 µM
C=CC(=O)N1CCC(C(=O)N(C)CC(=O)N2CCN(c3nc(-c4cnc(N)nc4C(F)F)nc(N4CCOCC4)n3)CC2)CC1 | PIK3C3 | binding, competition with immobilised ligand | – | Kd | 0.275 µM
Nc1ccnc2ccccc12 | ADRA2C | ligand displacement, radioligand | cell membranes | Ki | 81.3 µM
CN1CCN(c2ccc(Nc3ncc4cc(C#N)c(=O)n(C5CCCC5)c4n3)cc2)CC1 | Calcium/calmodulin-dependent protein kinase type II subunit beta (CAMK2B, Homo sapiens, UniProt Q13554) | enzyme activity, inhibitor | – | IC50 | > 10 µM
